Data published in paper PMC10085907 (Clinical Pharmacokinetics, 2023).
Values belong to the molecule of their own block, whether it stands above or below them.

Legend:
CYP3A4 = settings: read-out: CYP3A4 inhibition IC50; in vitro; cited from earlier work
[1] = cited from earlier work
[2] = proguanil alone, previous study; cited from earlier work
[3] = format: in vivo, human; settings: atovaquone/proguanil 250/100 mg alone; N = 16; mean ± SD
Procedure, shortened: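 Healthy CYP2C19 *1/*1 subjects (PCR-genotyped) in a crossover design; acid reducer given orally once daily for 6 days at the approved maximum dose, then co-dosed with oral atovaquone/proguanil. Plasma sampled to 48 h, urine in 0–8, 8–24 and 24–48 h intervals, both assayed by HPLC-MS/MS. Non-compartmental analysis: t½ = ln2/λz, CL/F = dose/AUCinf, fe = 48-h urinary proguanil/dose.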

[4] = cited from earlier work; remark: listed apart in the source
[5] = at the therapeutic dose; cited from earlier work
CYP2C19 [6] = target: T1, CYP2C19 (Homo sapiens, UniProt P33261); format: in vivo; settings: healthy CYP2C19 extensive metabolizers; 7 days of dosing
CYP2C19 [7] = target: T1, CYP2C19; settings: read-out: CYP2C19 half-maximum inhibitory concentration (IC50); in vitro; cited from earlier work

T1 sequence (P33261 whole entry): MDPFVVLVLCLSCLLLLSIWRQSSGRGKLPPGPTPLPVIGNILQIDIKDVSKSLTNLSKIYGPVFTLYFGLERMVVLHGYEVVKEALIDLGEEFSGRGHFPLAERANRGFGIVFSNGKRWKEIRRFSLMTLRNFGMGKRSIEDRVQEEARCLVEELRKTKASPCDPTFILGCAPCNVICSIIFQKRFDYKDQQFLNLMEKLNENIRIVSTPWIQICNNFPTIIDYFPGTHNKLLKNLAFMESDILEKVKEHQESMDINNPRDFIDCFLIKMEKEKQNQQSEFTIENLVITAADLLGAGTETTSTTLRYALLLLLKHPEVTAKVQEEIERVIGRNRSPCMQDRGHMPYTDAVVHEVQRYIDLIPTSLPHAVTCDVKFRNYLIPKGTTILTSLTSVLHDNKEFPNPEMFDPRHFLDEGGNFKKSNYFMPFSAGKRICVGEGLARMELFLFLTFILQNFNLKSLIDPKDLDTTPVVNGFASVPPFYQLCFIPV

SMILES: O=C1C(O)=C([C@H]2CC[C@H](c3ccc(Cl)cc3)CC2)C(=O)c2ccccc21 [Atovaquone, atovaquone]
Excreted unchanged in the feces [1]: ≥ 94%

Metabolic ratio (AUCinf of cycloguanil to AUCinf of proguanil) [3]: 0.35
SMILES: CC1(C)N=C(N)N=C(N)N1c1ccc(Cl)cc1 [Cycloguanil, cycloguanil]
Metabolic ratio (cycloguanil-to-proguanil ratio) [2]: 0.84

SMILES: [H]/N=C(\N/C(=N/[H])Nc1ccc(Cl)cc1)NC(C)C [Proguanil, proguanil]
Biopharmaceutical Classification System (BCS) class [4]: class III
Fraction of the dose renally excreted [1]: 40–60%

SMILES: Cc1nc2c(O[C@H]3CCOc4cc(F)cc(F)c43)cc(C(=O)N(C)C)cc2[nH]1 [Tegoprazan, tegoprazan]
Unbound Cmax [5]: approximately 1.3 µM
Effect on CYP2C19 activity (conclusion from proguanil PK) (CYP2C19 [6]): neither an inhibitor nor an inducer of CYP2C19

SMILES: CNCc1cc(-c2ccccc2F)n(S(=O)(=O)c2cccnc2)c1 [Vonoprazan, vonoprazan]
Unbound maximum plasma concentration (Cmax) [5]: approximately 0.01 µM
IC50 (CYP2C19 [7]): 13 µM

SMILES: Cc1c(OCC(F)(F)F)ccnc1C[S+]([O-])c1nc2ccccc2[nH]1 (stereo not drawn) [lansoprazole]
Biopharmaceutical Classification System (BCS) class [4]: class II

SMILES: COc1ccc2[nH]c([S+]([O-])Cc3ncc(C)c(OC)c3C)nc2c1 (stereo not drawn) [omeprazole]
Biopharmaceutical Classification System (BCS) class [4]: class II
